A word on the GI50: it is the concentration at which growth is held to half of that of the control. Read a low GI50 as more potent growth inhibition. A word on the inhibition: it is the change of the read-out against control, counted positive when it falls. Broadly, the IC50 is the midpoint of a concentration-inhibition curve. High values mean weaker potency in that assay, low ones greater potency in that assay.

The source of these data is ChEMBL document CHEMBL2417396 (J Nat Prod, 2013).

The source made the active and inactive calls. The rule behind the calls is not given here.

The test system of one test is DU-145. Kind of test: Cytotoxicity against human DU145 cells by SRB assay. It counts as functional. The essentials: (§1)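 Cell lines obtained from ATCC and kept in recommended media containing gentamicin and amphotericin B. Growth inhibition was measured by the NCI standard sulforhodamine B assay. GI50 is the drug concentration calculated to halve net protein increase relative to untreated cells. Values are averages of at least three separate experiments, each run in triplicate.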

Another test relates to NCI-H460. Kind of test: Cytotoxicity against human NCI-H460 cells by SRB assay. The format is functional. The essentials: as §1
The target in test [1] is T1, Tubulin (Homo sapiens) (UniProt P68371+Q9H4B7+P0DPH7+P68366+Q13509+Q71U36+P04350+Q3ZCM7+P07437+P68363+Q9BQE3+Q6PEY2+Q13885+Q9BVA1+Q9BUF5). Kind of test: Displacement of [3H]colchicine from tubulin (unknown origin) at 50 uM. The format is protein-complex assay. In short, it runs like this:
(§2)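 Colchicine binding assay with 1 μM tubulin and 5.0 μM [3H]colchicine. Inhibitor tested at 50, 5 and/or 1 μM.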
A general note: Displacement assays read how much labelled ligand stays bound in the presence of the test substance.

In another test the test system is SK-OV-3. The test can be described thus: Cytotoxicity against human SKOV3 cells by SRB assay. It counts as functional. The essentials: as §1
Test [2] in a line: Inhibition of bovine brain tubulin polymerization after 20 mins. On the set-up: species or system Bos taurus. The essentials:
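Purified bovine brain tubulin, 10 μM (1.0 mg/mL), preincubated with a concentration series in glutamate buffer at 30 °C, then cooled to 0 °C. GTP added, then warmed to 30 °C to start assembly. Turbidity read at 350 nm, with disassembly checked by cooling.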

The target in test [3] is T1, Tubulin (Homo sapiens). The test can be described thus: Displacement of [3H]colchicine from tubulin (unknown origin) at 5 uM. The format is protein-complex assay. In short, it runs like this: as §2
Another test has as its system Mus musculus. The test can be described thus: Vascular disrupting activity in human PC3 cells xenografted SCID mouse assessed as decrease of blood flow in tumor at 350 mg/kg, ip after 80 mins by bioluminescence imaging analysis. The following applies: PC-3. On the set-up: dose 350 mg/kg. It counts as functional, organism-based. A general note: In xenograft studies the graft and the host belong to different species.

For `COc1ccc(/C=C\c2cc(OC)c(OC)c(OC)c2)cc1OP(=O)(O)O` [FOSBRETABULIN DISODIUM], the GI50 in the test on DU-145 came to 16 nM; in the test with NCI-H460, 66 nM.
On Tubulin (Homo sapiens) [1], `COc1ccc2c(C(=O)c3cc(OC)c(OC)c(OC)c3)c(-c3ccc(OC)c(OP(=O)(O)O)c3)n(C)c2c1` registered an inhibition of 29%. Besides, the GI50 in the test on DU-145 came to 4670 nM; in the test on NCI-H460, 3560 nM; in the test on SK-OV-3, 8640 nM. Moreover, the IC50 in test [2] was above 20000 nM.
As for `COc1ccc2c(C(=O)c3cc(OC)c(OC)c(OC)c3)c(-c3ccc(OC)c(OP(=O)(O)O)c3)[nH]c2c1`, on Tubulin (Homo sapiens) [3], the inhibition came out at 26%. In addition, the result in the test with Mus musculus was Active. For the same molecule, the results for the GI50 with DU-145, with NCI-H460 and in the test on SK-OV-3 were 29.7 nM, 31.1 nM and 22.3 nM, respectively. Moreover, in test [2], the IC50 is 4200 nM.
On to `COc1ccc(/C=C\c2cc(OC)c(OC)c(OC)c2)cc1O` [COMBRETASTATIN A4], for which the figures for the GI50 with DU-145, in the test with NCI-H460 and with SK-OV-3 were 0.54 nM, 2.8 nM and 0.42 nM, respectively.
At Tubulin (Homo sapiens) [1], `COc1ccc2c(C(=O)c3cc(OC)c(OC)c(OC)c3)c(-c3ccc(OC)c(O)c3)n(C)c2c1` registered an inhibition of 34%. For the same molecule, the results for the GI50 in the test on DU-145, in the test on NCI-H460 and with SK-OV-3 were 2680 nM, 4140 nM and 2050 nM, respectively. Moreover, the IC50 in test [2] was above 20000 nM.
